Experimental data taken from ChEMBL document CHEMBL4138168, “Design and synthesis of novel thiobarbituric acid derivatives targeting both wild-type and BRAF-mutated melanoma cells” (Eur J Med Chem, 2018).
Activity calls are given as the source filed them. The rule behind the calls is not given here.

Assays:
CHL-1 [1] = assay: Induction of apoptosis in human CHL-1 cells harboring wild type BRAF assessed as increase in dead cells at 50 uM after 24 hrs by Calcein-AM/ethidium bromide staining-based fluorescence assay (reference value: 2%); format: functional
UACC-903 [2] = assay: Induction of apoptosis in human UACC-903 cells harboring BRAF mutant assessed as viable cells at 25 uM after 24 hrs by Annexin V/7-AAD staining-based assay (reference value: 95.64%); format: functional; settings: UACC-903, 24 h, read-out: Activity
UACC-903 [3] = assay: Antiproliferative activity against human UACC-903 cells harboring BRAF mutant after 48 hrs by MTT assay; format: functional, cell-based; settings: UACC-903, 48 h
Procedure, shortened: (§1)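 3,000 cells per well, grown at 37 °C (DMEM with 10% FBS and penicillin/streptomycin; HCT116 in McCoy's 5A). Cells exposed in triplicate to 0.5–25 μM compound for 48 h. MTT (5 mg/mL PBS stock) added for 3 h, formazan dissolved in DMSO, OD read at 570 nm minus 630 nm background. IC50 from non-linear regression of two independent experiments.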

UACC-903 [4] = assay: Induction of apoptosis in human UACC-903 cells harboring BRAF mutant assessed as decrease in survivin level at 5 to 25 uM after 24 hrs by Western blot analysis; format: functional, cell-based
Procedure, shortened: (§2)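 2 × 10^6 cells treated with the indicated concentrations for 24 h. Whole-cell lysates run on SDS-PAGE, transferred to PVDF, probed with antibodies against apoptosis/survival proteins, and detected by enhanced chemiluminescence.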

UACC-903 [5] = assay: Induction of apoptosis in human UACC-903 cells harboring BRAF mutant assessed as decrease in Bcl-xL level at 5 to 25 uM after 24 hrs by Western blot analysis; format: functional, cell-based; procedure, shortened: as §2
UACC-903 [6] = assay: Induction of apoptosis in human UACC-903 cells harboring BRAF mutant assessed as necrotic cells at 5 uM after 24 hrs by Annexin V/7-AAD staining-based assay (reference value: 0.12%); format: functional
UACC-903 [7] = assay: Induction of apoptosis in human UACC-903 cells harboring BRAF mutant assessed as increase in dead cells at 25 uM after 24 hrs by Calcein-AM/ethidium bromide staining-based fluorescence assay (reference value: 3%); format: functional
UACC-903 [8] = assay: Induction of apoptosis in human UACC-903 cells harboring BRAF mutant assessed as apoptotic cells level at 5 uM after 24 hrs by AAD dye containing caspase 3/7 activity assay (reference value: 6.88%); format: functional
CHL-1 [9] = assay: Induction of apoptosis in human CHL-1 cells harboring wild type BRAF assessed as […] in cleaved PARP level at 5 to 25 uM after 24 hrs by Western blot analysis; format: functional, cell-based; procedure, shortened: as §2
UACC-903 [10] = assay: Induction of apoptosis in human UACC-903 cells harboring BRAF mutant assessed as dead cells level at 25 uM after 24 hrs by AAD dye containing caspase 3/7 activity assay (reference value: 0.06%); format: functional
UACC-903 [11] = assay: Induction of apoptosis in human UACC-903 cells harboring BRAF mutant assessed as apoptotic cells level at 25 uM after 24 hrs by AAD dye containing caspase 3/7 activity assay (reference value: 6.88%); format: functional
CHL-1 [12] = assay: Induction of apoptosis in human CHL-1 cells harboring wild type BRAF assessed as increase in phosphorylated Bcl-2 level at 5 to 25 uM after 24 hrs by Western blot analysis; format: functional, cell-based; procedure, shortened: as §2
[13] = Selectivity ratio of cytotoxicity against human MCF10A cells to cytotoxicity against human MCF7 cells; format: toxicity, cell-based; settings: MCF10A cells versus MCF7 cells
MCF7 [14] = assay: Antiproliferative activity against human MCF7 cells expressing ER/PR/HER2 after 48 hrs by MTT assay; format: functional, cell-based; settings: MCF7, 48 h; procedure, shortened: as §1
UACC-903 [15] = assay: Induction of apoptosis in human UACC-903 cells harboring BRAF mutant assessed as dead cells level at 5 uM after 24 hrs by AAD dye containing caspase 3/7 activity assay (reference value: 0.06%); format: functional
PANC-1 = assay: Antiproliferative activity against human PANC1 cells after 48 hrs by MTT assay; format: functional, cell-based; settings: PANC-1, 48 h; procedure, shortened: as §1
CHL-1 [16] = assay: Induction of apoptosis in human CHL-1 cells harboring wild type BRAF assessed as decrease in Bcl-xL level at 5 to 25 uM after 24 hrs by Western blot analysis; format: functional, cell-based; procedure, shortened: as §2
MDA-MB-231 = assay: Cytotoxicity against human MDA-MB-231 cells assessed as cell viability at 25 uM after 48 hrs by MTT assay relative to control; format: functional; settings: MDA-MB-231, 48 h, read-out: Activity
Procedure, shortened: (§3)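 MTT viability at a single 25 μM dose, 48 h, 3,000 cells/well. MCF10A normal breast epithelial cells were kept in MEGM mammary epithelial medium; the cancer lines were in DMEM with 10% FBS, 37 °C. OD at 570 nm with 630 nm background, expressed relative to control.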

MCF7 [17] = assay: Cytotoxicity against human MCF7 cells assessed as cell viability at 25 uM after 48 hrs by MTT assay relative to control; format: functional; settings: MCF7, 48 h, read-out: Activity; procedure, shortened: as §3
CHL-1 [18] = assay: Induction of apoptosis in human CHL-1 cells harboring wild type BRAF assessed as decrease in survivin level at 5 to 25 uM after 24 hrs by Western blot analysis; format: functional, cell-based; procedure, shortened: as §2
[19] = Antiproliferative activity against human A375M cells after 48 hrs by MTT assay; format: functional, cell-based; procedure, shortened: as §1
UACC-903 [20] = assay: Induction of apoptosis in human UACC-903 cells harboring BRAF mutant assessed as live cells level at 5 uM after 24 hrs by AAD dye containing caspase 3/7 activity assay (reference value: 90.06%); format: functional
[21] = Selectivity ratio of cytotoxicity against human MCF10A cells to cytotoxicity against human MDA-MB-231 cells; format: toxicity, cell-based; settings: MCF10A cells versus MDA-MB-231 cells
[22] = Antiproliferative activity against human 1205 Lu cells after 48 hrs by MTT assay; format: functional, cell-based; procedure, shortened: as §1
UACC-903 [23] = assay: Induction of apoptosis in human UACC-903 cells harboring BRAF mutant assessed as apoptotic dead cells level at 5 uM after 24 hrs by AAD dye containing caspase 3/7 activity assay (reference value: 3%); format: functional
UACC-903 [24] = assay: Induction of apoptosis in human UACC-903 cells harboring BRAF mutant assessed as increase in phosphorylated Bcl-2 level at 5 to 25 uM after 24 hrs by Western blot analysis; format: functional, cell-based; procedure, shortened: as §2
UACC-903 [25] = assay: Induction of apoptosis in human UACC-903 cells harboring BRAF mutant assessed as early apoptotic cells at 5 uM after 24 hrs by Annexin V/7-AAD staining-based assay (reference value: 2.68%); format: functional
HCT-116 = assay: Antiproliferative activity against human HCT116 cells after 48 hrs by MTT assay; format: functional, cell-based; settings: HCT-116, 48 h; procedure, shortened: as §1
UACC-903 [26] = assay: Induction of apoptosis in human UACC-903 cells harboring BRAF mutant assessed as late apoptotic cells at 5 uM after 24 hrs by Annexin V/7-AAD staining-based assay (reference value: 1.56%); format: functional
UACC-903 [27] = assay: Induction of apoptosis in human UACC-903 cells harboring BRAF mutant assessed as […] in cleaved PARP level at 5 to 25 uM after 24 hrs by Western blot analysis; format: functional, cell-based; procedure, shortened: as §2
[28] = Selectivity ratio of cytotoxicity against human MCF10A cells to IC50 for human UACC-903 cells harboring BRAF mutant; format: toxicity, cell-based; settings: MCF10A cells versus UACC-903 cells harboring BRAF mutant

SMILES | Activity (CHL-1 [1]) [%] | viability at 25 µM (UACC-903 [2]) [%] | IC50 (UACC-903 [3]) [µM] | Activity (UACC-903 [4]) | Activity (UACC-903 [5]) | Activity (UACC-903 [6]) [%] | Activity (UACC-903 [7]) | Activity (UACC-903 [8]) [%] | Activity (CHL-1 [9]) | Activity (UACC-903 [10]) [%] | Activity (UACC-903 [11]) [%] | Activity (CHL-1 [12]) | selectivity ratio [13] | IC50 (MCF7 [14]) [µM] | Activity (UACC-903 [15]) [%] | IC50 (PANC-1) [µM] | Activity (CHL-1 [16]) | viability at 25 µM (MDA-MB-231) [%] | viability at 25 µM (MCF7 [17]) [%] | Activity (CHL-1 [18]) | also measured
O=C1NC(=S)NC(=O)C1=C/C=C/c1cccs1 | 98 | 25.8 | 8.1 | Active | Active | 0.4 | 70% | 5.46 | Active | 0.58 | 38.14 | Active | 2 | 16.2 | 0.32 | 19.1 | Active | 20 to 30 | 20 to 30 | Active | IC50 [19]: 10.6 µM; Activity (UACC-903 [20]): 90.28%; selectivity ratio [21]: 2; IC50 [22]: 12.4 µM; Activity (UACC-903 [23]): 3.94%; Activity (UACC-903 [24]): Active; Activity (UACC-903 [25]): 5.12%; IC50 (HCT-116): 7.7 µM; Activity (UACC-903 [26]): 3.14%; Activity (UACC-903 [27]): Active; selectivity ratio [28]: 3
O=C1NC(=S)N(c2ccccc2)C(=O)/C1=C/C=C/c1cccs1 | 40 | 29.4 | 7.6 | Active | Active | 0.54 | 15 - 25% | 9.68 | Active | 0.14 | 50.06 | Active | 2 | 16.5 | 0.18 | 8.3 | Active | 20 to 30 | 20 to 30 | Active | IC50 [19]: 14.8 µM; Activity (UACC-903 [20]): 87.26%; selectivity ratio [21]: 2; IC50 [22]: 13.5 µM; Activity (UACC-903 [23]): 2.88%; Activity (UACC-903 [24]): Active; Activity (UACC-903 [25]): 3.7%; IC50 (HCT-116): 2.4 µM; Activity (UACC-903 [26]): 3.18%; Activity (UACC-903 [27]): Active; selectivity ratio [28]: 3
